Results taken from ChEMBL document CHEMBL1121557, “Chemistry, pharmacology, and structure-activity relationships with a new type of imidazolines exerting a specific bradycardic action at a cardiac site” (J Med Chem, 1980).
In brackets after ≈: the same amount, converted by molar mass.

Columns and labels:
[1] = organism: Rattus norvegicus; experiment: Evaluated for decreased heart rate in spinal rats, relative activity was determined; assay type: functional
Procedure, shortened: (§1)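 Male Chbb:THOM rats, 200–250 g, under pentobarbital sodium 50 mg/kg ip, atropine sulfate 1 mg/kg sc, trachea cannulated. Medulla cut at C1, brain destroyed, artificially ventilated. Jugular iv injections given cumulatively, dose doubled every 2 min, 3 doses per animal, top cumulative dose 10 mg/kg. ECG-triggered tachograph heart rate. D150 (dose lowering rate 150 beats/min) read graphically from log dose–response curves; n = 6 rats.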

[2] = Partition coefficient (logD7.4); conditions: octanol/water, pH 7.4
[3] = Dissociation constant (pKa); assay type: physicochemical
[4] = tested on: Rattus norvegicus; experiment: Dose required to decrease heart rate after iv injection to spinal rats; assay type: functional; procedure, shortened: as §1
[5] = organism: Cavia porcellus; experiment: Evaluated for decrease in spontaneous frequency of atrial rate in isolated guinea pig atria; assay type: functional; conditions: Cardiac atrium
Procedure, shortened: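 Atria dissected from guinea pigs of various breeds (300–500 g, either sex) and suspended in modified Tyrode's solution gassed with 98% O2/2% CO2, resting tension 1 g. Spontaneously beating atria at 37 °C, equilibrated at least 30 min until rate stable within 5 beats/min. Drug added cumulatively, concentration doubled every 10 min. EC30 = concentration reducing predrug rate by 30%, read from curves.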

[6] = organism: Cavia porcellus; experiment: Evaluated for decrease in maximal driving frequency in isolated guinea pig atria; assay type: functional
Procedure, shortened: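 Guinea pig left atria in modified Tyrode's gassed 98% O2/2% CO2, 1 g resting tension, driven with 1 ms pulses at 3× threshold. Runs separated by 5 min at 0.5 Hz. Control is the mean of 3 predrug runs; the value is the mean of runs at 5 and 10 min after each cumulative addition, concentration doubled every 10 min. EC30 read from curves.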

[7] = Ratio of contractility to atrial rate in isolated guinea pig atria; assay type: functional, Cardiac atrium
Procedure, shortened: (§2)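 Ratios of EC30 values from isolated guinea pig atria. Atrial rate was measured in spontaneously beating atria at 37 °C after at least 30 min of equilibration, until rate varied by no more than 5 beats/min. Contractility was measured in left atria driven at 2.5 Hz, 30 °C. Maximal driving frequency was found by stepwise pacing. Compound was added cumulatively, concentration doubled every 10 min.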

[8] = organism: Cavia porcellus; experiment: Evaluated for decrease in contractility in isolated guinea pig atria; assay type: functional
Procedure, shortened: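 Electrically driven left guinea pig atria (300–500 g, either sex) in modified Tyrode's gassed 98% O2/2% CO2, 30 °C, 1 g resting tension. Stimulation 3 ms rectangular pulses at 1.5× threshold, 2.5 Hz, after 20 min equilibration. Isometric force in grams. Concentrations added cumulatively, doubled every 10 min, one atrium per experiment. EC30 (30% fall from predrug value) read from curves.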

[9] = EC30 ratio of contractility to atrial rate in isolated guinea pig atria; assay type: functional, Cardiac atrium; procedure, shortened: as §2
[10] = EC30 ratio of maximal driving frequency to atrial rate in isolated guinea pig atria; assay type: functional, Cardiac atrium; procedure, shortened: as §2

SMILES: Brc1ccccc1N(CC1CC1)C1=NCCN1
- Relative activity [1]: 0.14
- logD [2]: -1.3
- pKa [3]: 11.2
- D150 [4]: 4.4 mg/kg

SMILES: Cc1cccc(Cl)c1N(CC1CC1)C1=NCCN1
- Relative activity [1]: 0.34
- logD [2]: -0.99
- pKa [3]: 11.3
- D150 [4]: 1.85 mg/kg

SMILES: CC(C)N(C1=NCCN1)c1c(Br)cccc1Br
- Relative activity [1]: 0.27
- logD [2]: -0.82
- pKa [3]: 11.2
- D150 [4]: 2.3 mg/kg

SMILES: CC(C)CN(C1=NCCN1)c1c(Br)cccc1Br
- Relative activity [1]: 0.46
- logD [2]: -0.64
- pKa [3]: 11
- D150 [4]: 1.35 mg/kg

SMILES: Brc1cccc(Br)c1N(CC1CC1)C1=NCCCN1
- Relative activity [1]: 0.56
- logD [2]: -1.03
- pKa [3]: 12.4
- D150 [4]: 1.1 mg/kg

SMILES: Brc1cccc(Br)c1N(CC1CCC1)C1=NCCN1
- Relative activity [1]: 0.52
- logD [2]: -0.06
- pKa [3]: 10.9
- D150 [4]: 1.2 mg/kg

SMILES: Brc1ccc(N(CC2CC2)C2=NCCN2)cc1Br
- Relative activity [1]: <<0.062
- D150 [4]: >>10 mg kg-1

SMILES: CCCCN(C1=NCCN1)c1c(Br)cccc1Br
- Relative activity [1]: 0.46
- logD [2]: -2.5
- pKa [3]: 11
- D150 [4]: 1.35 mg/kg

SMILES: C=CCN(C1=NCCN1)c1c(Br)cccc1Br
- Relative activity [1]: 0.41
- logD [2]: -0.75
- pKa [3]: 10.7
- D150 [4]: 1.5 mg/kg

SMILES: Brc1cccc(Br)c1N(Cc1ccccc1)C1=NCCN1
- Relative activity [1]: 0.25
- logD [2]: -0.05
- pKa [3]: 10.4
- D150 [4]: 2.5 mg/kg

SMILES: Brc1cccc(N(CC2CC2)C2=NCCN2)c1Br
- Relative activity [1]: 0.083
- logD [2]: -0.41
- pKa [3]: 11.1
- D150 [4]: 7.5 mg/kg

SMILES: CCCN(C1=NCCN1)c1c(Br)cccc1Br
- Relative activity [1]: 0.95
- logD [2]: -0.55
- pKa [3]: 11
- D150 [4]: 0.65 mg/kg

SMILES: Fc1cccc(Br)c1N(CC1CC1)C1=NCCN1
- Relative activity [1]: 0.41
- logD [2]: -1.03
- pKa [3]: 10.7
- D150 [4]: 1.5 mg/kg

SMILES: CCCCCN(C1=NCCN1)c1c(Br)cccc1Br
- Relative activity [1]: 0.39
- logD [2]: 0.32
- pKa [3]: 11
- D150 [4]: 1.6 mg/kg

SMILES: C=C(C)CCN(C1=NCCN1)c1c(Br)cccc1Br
- Relative activity [1]: 0.6
- logD [2]: 0.02
- pKa [3]: 10.9
- D150 [4]: 1.03 mg/kg

SMILES: CN(C1=NCCN1)c1c(Br)cccc1Br
- pKa [3]: 10.7
- D150 [4]: 1.4 mg/kg

SMILES: Brc1cccc(Br)c1N(Cc1ccco1)C1=NCCN1
- Relative activity [1]: 0.22
- logD [2]: -0.52
- pKa [3]: 10.5
- D150 [4]: 2.8 mg/kg

SMILES: C/C=C/CN(C1=NCCN1)c1c(Br)cccc1Br
- Relative activity [1]: 0.88
- logD [2]: -0.49
- pKa [3]: 11
- D150 [4]: 0.7 mg/kg

SMILES: C#CCN(C1=NCCN1)c1c(Br)cccc1Br
- Relative activity [1]: 0.5
- logD [2]: -0.18
- pKa [3]: 10.1
- D150 [4]: 1.25 mg/kg

SMILES: Fc1cccc(Cl)c1N(CC1CC1)C1=NCCN1
- Relative activity [1]: 0.84
- logD [2]: -0.98
- pKa [3]: 10.8
- D150 [4]: 0.74 mg/kg

SMILES: CC(C)CCN(C1=NCCN1)c1c(Br)cccc1Br
- Relative activity [1]: 0.48
- logD [2]: 0.16
- pKa [3]: 10.9
- D150 [4]: 1.3 mg/kg

SMILES: Brc1cccc(Br)c1N(C1=NCCN1)C1CCCCC1
- Relative activity [1]: 0.24
- logD [2]: 0.14
- pKa [3]: 11.3
- D150 [4]: 2.6 mg/kg

SMILES: CC(C)=CCN(C1=NCCN1)c1c(Br)cccc1Br
- Relative activity [1]: 0.18
- logD [2]: -0.14
- pKa [3]: 10.8
- D150 [4]: 3.5 mg/kg

SMILES: CCN(C1=NCCN1)c1c(Br)cccc1Br
- Relative activity [1]: 0.83
- logD [2]: -1.01
- pKa [3]: 11.1
- D150 [4]: 0.75 mg/kg

SMILES: Brc1ccc(N(CC2CC2)C2=NCCN2)c(Br)c1
- Relative activity [1]: 0.062
- logD [2]: -0.31
- pKa [3]: 11.2
- D150 [4]: 10 mg/kg

SMILES: Brc1cccc(Br)c1N(CC1CCCC1)C1=NCCN1
- Relative activity [1]: 0.48
- logD [2]: 0.32
- pKa [3]: 10.9
- D150 [4]: 1.3 mg/kg

SMILES: Brc1cccc(Br)c1N(Cc1cccs1)C1=NCCN1
- Relative activity [1]: 0.33
- logD [2]: -0.1
- pKa [3]: 10.5
- D150 [4]: 1.9 mg/kg

SMILES: Fc1cccc(F)c1N(CC1CC1)C1=NCCN1
- Relative activity [1]: 0.13
- logD [2]: -1.41
- pKa [3]: 10.3
- D150 [4]: 4.8 mg/kg

SMILES: Brc1ccc(Br)c(N(CC2CC2)C2=NCCN2)c1
- Relative activity [1]: 0.12
- logD [2]: -0.52
- pKa [3]: 11
- D150 [4]: 5 mg/kg

SMILES: N=C(N)N(CC1CC1)c1c(Br)cccc1Br
- Relative activity [1]: <0.062
- logD [2]: -0.63
- pKa [3]: 11.9
- D150 [4]: >10 mg/kg

SMILES: Brc1cccc(Br)c1N(CC1CCCCC1)C1=NCCN1
- Relative activity [1]: 0.095
- logD [2]: 0.27
- pKa [3]: 11.2
- D150 [4]: 6.5 mg/kg

SMILES: Fc1cccc(C(F)(F)F)c1N(CC1CC1)C1=NCCN1
- Relative activity [1]: 0.34
- logD [2]: -0.95
- pKa [3]: 10.7
- D150 [4]: 1.8 mg/kg

SMILES: C=C(C)CN(C1=NCCN1)c1c(Br)cccc1Br
- Relative activity [1]: 0.3
- logD [2]: -0.66
- pKa [3]: 10.7
- D150 [4]: 2.1 mg/kg

SMILES: Brc1cccc(Br)c1N(C1=NCCN1)C1CCCC1
- Relative activity [1]: 0.62
- logD [2]: -0.29
- pKa [3]: 11.2
- D150 [4]: 1 mg/kg

SMILES: C=CCCN(C1=NCCN1)c1c(Br)cccc1Br
- Relative activity [1]: 0.62
- logD [2]: -0.63
- pKa [3]: 11.2
- D150 [4]: 1 mg/kg

SMILES: Clc1cccc(Br)c1N(CC1CC1)C1=NCCN1
- Relative activity [1]: 1.48
- logD [2]: -0.79
- pKa [3]: 10.8
- D150 [4]: 0.42 mg/kg

SMILES: Clc1cccc(Cl)c1N(CC1CC1)C1=NCCN1
- Relative activity [1]: 0.95
- logD [2]: -0.92
- pKa [3]: 10.9
- D150 [4]: 0.65 mg/kg

SMILES: COc1ccc(CCN(C)CCCC(C#N)(c2ccc(OC)c(OC)c2)C(C)C)cc1OC (configuration not stated)
- EC30 [5]: 0.2 µg/mL (≈ 0.44 µM)
- EC30 [6]: 6.5 µg/mL (≈ 14.3 µM)
- Ratio [7]: 1.2
- EC30 [8]: 0.24 µg/mL (≈ 0.528 µM)

SMILES: C=CCN(C1=NCCN1)c1c(Cl)cccc1Cl [ALINIDINE]
- Relative activity [1]: 0.25
- logD [2]: -1.66
- pKa [3]: 10.4
- D150 [4]: 2.5 mg/kg

SMILES: C=C[C@H]1CN2CC[C@H]1C[C@@H]2[C@@H](O)c1ccnc2ccc(OC)cc12 [QUINIDINE]
- EC30 [5]: 7.2 µg/mL (≈ 22.2 µM)
- EC30 [6]: 6.5 µg/mL (≈ 20 µM)
- Ratio [9]: 8.6
- Ratio [10]: 0.9
- EC30 [8]: 62 µg/mL (≈ 191 µM)
